One data set deals with plasma proteins. To be noted: cited from earlier work.
For data set [1] the following is noted: cited from earlier work; for half-life (T1/2): humans.
Data set [2] in a line: Monkey mass balance and urine metabolite profile. It counts as in vivo, Macaca fascicularis monkeys. To be noted: 30 mg/kg, urine 0–24 hours.
A short description of data set [3]: Human mass balance and urine metabolite profile. The data set is classed as in vivo, human (healthy men). As to conditions: 60 mg, urine 0–120 hours. An outline of the steps: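 Open-label single-centre study in healthy young men. Each took one oral 5 mL solution of 60 mg [14C]-test compound (3.7 MBq), about 30 min after starting breakfast. Urine was collected in intervals to 120 h and feces in 24-h intervals to 120 h. Radioactivity was read by liquid scintillation and reported as % of dose. Urinary analytes were measured by LC–MS/MS (1–5,000 ng/mL) before and after β-glucuronidase/sulfatase deconjugation (15 h, 37°C).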

A short description of data set [4]: Rat mass balance and urine metabolite profile. The data set is classed as in vivo, Sprague Dawley rats. As to conditions: rat (Sprague Dawley), 50 mg/kg, urine 0–24 hours. An outline of the steps:
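Sprague Dawley rats received 50 mg/kg [14C]-test compound by gavage in ultrapure water. Urine, feces and cage wash were collected from 3 males and 3 females pre-dose and at 0–8, 8–24, 24–48 and 48–72 h. A second study collected urine from 3 males to 24 h. Radioactivity was counted by liquid scintillation as % of dose. Urinary analytes were measured by LC–MS/MS (50–24,750 ng/mL), with and without deconjugation (15 h, 37°C).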

The format of data set [5] is in vivo, human (healthy men). To be noted: human.
Data set [6] in a line: Rat plasma PK and plasma metabolite profile after oral [14C]-levomilnacipran. It counts as in vivo, Sprague Dawley rats. Put shortly: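 Male Sprague Dawley rats were gavaged with 50 mg/kg [14C]-test compound. Aortic blood was drawn under isoflurane into lithium heparin, three rats per time, from 0.25 to 72 h (second study: 1–10 h). Plasma radioactivity was counted by liquid scintillation. Parent and N-desethyl metabolite were measured by LC–MS/MS (1–500 ng/mL), and conjugates after β-glucuronidase/sulfatase deconjugation. Cmax and AUC came from non-compartmental analysis.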

The mark [7] stands for this setting: Sprague Dawley, rat, plasma, po, 50 mg/kg.

Several values for one entry are separate records, joined by “and”; a condition that tells them apart may be missing. Identical values can stand only once. Like-named read-outs stand apart in the source and are kept apart here.

Turning to `CCN(CC)C(=O)C1(c2ccccc2)CC1CN` (stereo not drawn) [milnacipran], the plasma protein binding with plasma proteins is reported as 13%. Also, the “half-life (T1/2)” value in data set [1] was 8 h.

For `CNCC[C@H](Oc1cccc2ccccc12)c1cccs1` [duloxetine], the plasma protein binding result with plasma proteins is on record as “greater than 90%”. In data set [1], the “Urinary excretion as unchanged (parent) drug” value was “less than 1%” and the “half-life (T1/2)” value was 12 h.

On to `CCN(CC)C(=O)[C@@]1(c2ccccc2)C[C@H]1CN` [Levomilnacipran, levomilnacipran], for which the “Mean urinary excretion of compound” value in data set [2] is recorded as 35.5 % of administered dose. Further, the “Mean urinary excretion of compound” value in data set [3] is 58.4 % of administered dose. Further, the “Mean urinary excretion of compound” value in data set [3] (listed as levomilnacipran) is 58.4 % of administered dose and 58 % of administered dose. Moreover, in data set [4], the “Mean urinary excretion of compound” value is reported as 40.2 % of administered dose. Besides, the “Contribution to total radioactivity plasma exposure (area under the curve)” value in data set [5] (60 mg oral) was determined as 45.1%. Also, in data set [5] (from average peak plasma concentrations), the “Contribution to total plasma radioactivity at peak plasma levels” value is 61.0%. For the same molecule, the “Share of total plasma radioactivity” value in data set [5] (within 12 hours of dosing) was determined as 52.9%. In data set [5] (male, plasma, po, 60 mg), the AUC(0-inf) (in general, total exposure, with the tail of the curve extrapolated) is 2090 ng·h/mL; the AUC(0-t) – broadly, exposure summed from dosing to a finite time, without extrapolation to infinity – is 2060 ng·h/mL; the Cmax – broadly, the maximum level reached in the sampled fluid or tissue – stood at 179 ng/mL; the Tmax (as a rule, the time from dosing to the highest level) amounted to 2.75 h. In addition, the half-life (usually how long it takes for the measured level to halve) in data set [5] (male, plasma, po, 60 mg) is 10.4 h. In data set [6] (setting [7]), the AUC(0-inf) was determined as 16600 ng·h/mL, the AUC(0-t) worked out at 16600 ng·h/mL, the Cmax came to 8060 ng/mL and the Tmax came to 0.5 h. Further, the “Share of circulating total radioactivity” value in data set [6] (male rats, 50 mg/kg oral) is recorded as “about 60%”.

For the molecule `COc1ccc(C(CN(C)C)C2(O)CCCCC2)cc1` (stereo not drawn) [venlafaxine], in the data set with plasma proteins, the plasma protein binding is reported as 27%. In data set [1], the “half-life (T1/2)” value is 5 h.

Consider `CN(C)CC(c1ccc(O)cc1)C1(O)CCCCC1` (stereo not drawn) [desvenlafaxine], for which, in the data set with plasma proteins, the plasma protein binding was 30%. In data set [1], the “Urinary excretion as unchanged (parent) drug” value is 45% and the “half-life (T1/2)” value is 11 h.
